Data reported in ChEMBL document CHEMBL1144887, “Indanylidenes. 1. Design and synthesis of (E)-2-(4,6-difluoro-1-indanylidene)acetamide, a potent, centrally acting muscle relaxant with antiinflammatory and analgesic activity” (J Med Chem, 2003).

What was measured:
Rattus norvegicus [1] = experiment: Antiinflammatory activity in cells by Carrageenan pleurisy assay by oral administration; type: functional
In short: (§1)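 Rat carrageenan pleurisy, 3 h. Compounds given orally, with separate read-outs for pleural cell counts and edema. ED50 reported in mg/kg po. Each compound tested two or three times; average variation approximately 10%.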

Rattus norvegicus [2] = experiment: Effective dose required for muscle relaxation after oral administration in Wistar rats by pull-up test
[3] = biological target: T1, Amine oxidase [flavin-containing] A (Homo sapiens, UniProt P21397); experiment: Inhibitory concentration against Monoamine oxidase A (MAO-A)
T1 sequence (P21397 whole entry): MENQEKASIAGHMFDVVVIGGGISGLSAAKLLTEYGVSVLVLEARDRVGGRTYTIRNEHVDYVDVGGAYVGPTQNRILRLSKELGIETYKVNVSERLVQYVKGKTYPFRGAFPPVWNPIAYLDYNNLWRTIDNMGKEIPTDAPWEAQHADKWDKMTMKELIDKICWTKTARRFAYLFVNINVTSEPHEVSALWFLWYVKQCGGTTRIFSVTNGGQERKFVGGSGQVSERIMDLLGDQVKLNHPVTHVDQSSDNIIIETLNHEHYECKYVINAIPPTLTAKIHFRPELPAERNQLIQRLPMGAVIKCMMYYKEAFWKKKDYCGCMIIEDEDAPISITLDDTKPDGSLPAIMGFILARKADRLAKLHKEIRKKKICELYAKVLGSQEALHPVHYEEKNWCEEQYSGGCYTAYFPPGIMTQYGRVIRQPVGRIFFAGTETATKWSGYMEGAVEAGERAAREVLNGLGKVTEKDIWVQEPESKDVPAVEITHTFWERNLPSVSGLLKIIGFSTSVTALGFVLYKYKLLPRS

Mus musculus [4] = experiment: Sedation caused by oral administration was estimated using rotarod (RR) assay.; type: functional
In short: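 Mouse rotorod test for sedation, oral dosing, generally at a minimum of three doses with N = 6 animals per dose group.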

Rattus norvegicus [5] = experiment: Antiinflammatory activity in edema by Carrageenan pleurisy assay by oral administration; type: functional; in short: as §1
Mus musculus [6] = experiment: Effective dose required for muscle relaxation by oral administration in mouse using Straub-tail (ST) assay.; type: functional
In short: (§2)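 Mouse morphine-induced Straub tail assay, scoring inhibition of sacro-coccygeus dorsalis contraction. Dosed ip or po, generally at a minimum of three doses with N = 6 animals per dose group.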

[7] = Effective dose required to produce analgesic activity in the phalanges algesia assay by oral administration; type: functional
[8] = Effective dose required to produce analgesic activity in the adjuvant arthritis hyperalgesia assay by oral administration; type: functional
Mus musculus [9] = experiment: (§3) Percent effect profile muscle relaxation at 100 mg/kg by intraperitoneal administration in mouse using Straub-tail (ST) assay; type: functional; details: ip
In short: (§4)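 Mouse morphine-induced Straub tail assay, scoring inhibition of sacro-coccygeus dorsalis contraction. Single ip dose of 100 mg/kg; percent effect reported. Compounds above 50% inhibition were then tested orally.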

Rattus norvegicus [10] = experiment: Effective dose required for analgesic activity by trypsin-induced hyperalgesia assay at 20 mg/kg by oral administration in rats; type: functional
In short: (§5)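 Rat trypsin-induced hyperalgesia (mild analgesia) with oral dosing. ED50 reported in mg/kg po. Each compound tested two or three times; average variation approximately 5%.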

Rattus norvegicus [11] = experiment: Effective dose required to produce analgesic activity in the trypsin hyperalgesia assay by oral administration
Mus musculus [12] = experiment: Evaluated for sedation in mice by loss of righting reflex up to a dose of 200 mg/kg by oral administration; No loss of righting reflex; type: functional, organism-based; design: dose 200 mg/kg
Rattus norvegicus [13] = experiment: Percent inhibition for analgesic activity by trypsin-induced hyperalgesia assay at 20 mg/kg by oral administration in rats; type: functional
In short: (§6)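 Rat trypsin-induced hyperalgesia (mild analgesia). Percent inhibition at a single oral dose of 20 mg/kg. Each compound tested two or three times; average variation approximately 5%.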

Rattus norvegicus [14] = experiment: Effective dose required for muscle relaxation after oral administration in Lewis rats by pull-up test
Mus musculus [15] = species on record: Mus musculus; experiment: Effective dose required to produce analgesic activity was measured by mouse hot plate assay; type: functional
Rattus norvegicus [16] = experiment: Effective dose required for sedation in Wistar rats evaluated by loss of righting reflex by oral administration; type: functional
In short: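 Sedation in Wistar rats scored as loss of righting reflex (ability to stay upright) after oral dosing. ED50 reported in mg/kg po.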

Mus musculus [17] = experiment: as §3; type: functional; details: ip; in short: as §4; remark: listed apart in the source
[18] = biological target: T2, Amine oxidase [flavin-containing] B (Homo sapiens, UniProt P27338); experiment: Inhibitory concentration against Monoamine oxidase B (MAO-B)
T2 sequence (P27338 whole entry): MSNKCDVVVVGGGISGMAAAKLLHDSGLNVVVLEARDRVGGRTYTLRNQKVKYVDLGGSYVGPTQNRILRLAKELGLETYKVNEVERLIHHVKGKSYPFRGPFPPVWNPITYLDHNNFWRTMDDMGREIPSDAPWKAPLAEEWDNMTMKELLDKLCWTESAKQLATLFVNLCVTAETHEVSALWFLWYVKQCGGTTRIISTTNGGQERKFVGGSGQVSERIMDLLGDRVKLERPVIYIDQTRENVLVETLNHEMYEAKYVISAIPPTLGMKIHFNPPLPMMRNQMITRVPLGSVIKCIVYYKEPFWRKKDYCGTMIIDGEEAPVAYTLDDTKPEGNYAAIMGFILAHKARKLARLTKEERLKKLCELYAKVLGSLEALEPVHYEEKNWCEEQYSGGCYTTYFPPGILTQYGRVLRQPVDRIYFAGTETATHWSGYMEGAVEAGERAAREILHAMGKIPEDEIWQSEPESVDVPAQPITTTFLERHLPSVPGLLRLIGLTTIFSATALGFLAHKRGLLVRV

Rattus norvegicus [19] = experiment: Percent inhibition for analgesic activity by trypsin-induced hyperalgesia assay at 20 mg/kg by oral administration in rats.; type: functional; in short: as §6
Mus musculus [20] = species on record: Mus musculus; experiment: Ratio of rotarod to straub tail activity, which indicates the dose exhibiting muscle relaxant activity versus that producing sedation; type: functional
In short: (§7)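 Ratio of rotorod ED50 (po) to Straub tail ED50 (po), both measured in mice with oral dosing. Indicates separation between the muscle-relaxant dose and the sedating dose.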

Mus musculus [21] = experiment: Effective dose required for muscle relaxation by intraperitoneal administration in mouse using Straub-tail (ST) assay; type: functional; details: for ED50: ip; in short: as §2
Mus musculus [22] = species on record: Mus musculus; experiment: Ratio of rotarod to Straub-tail activity, which indicates the dose exhibiting muscle relaxant activity versus that producing sedation.; type: functional; in short: as §7
Rattus norvegicus [23] = experiment: Antiinflammatory activity in cells by Carrageenan pleurisy assay by oral administration at 20 mg/kg.; type: functional
In short: (§8)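 Rat carrageenan pleurisy, 3 h. Single oral dose of 20 mg/kg, with separate read-outs for pleural cell counts and edema as percent inhibition. Each compound tested two or three times; average variation approximately 10%.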

Rattus norvegicus [24] = experiment: Antiinflammatory activity in edema by Carrageenan pleurisy assay by oral administration at 20 mg/kg.; type: functional; in short: as §8
Rattus norvegicus [25] = experiment: Antiinflammatory activity in cells using Carrageenan pleurisy assay by oral administration; type: functional; in short: as §1
Rattus norvegicus [26] = experiment: Percent inhibition for analgesic activity by trypsin-induced hyperalgesia assay at 20 mg/kg by oral administration in rats; ND is no data.; type: functional; in short: as §6
[27] = Effective dose required to produce analgesic activity in the trypsin hyperalgesia assay by oral administration; type: functional; in short: as §5
Rattus norvegicus [28] = experiment: Antiinflammatory activity in cells by Carrageenan pleurisy assay by oral administration at 20 mg/kg; type: functional; in short: as §8
Rattus norvegicus [29] = experiment: Antiinflammatory activity in edema by Carrageenan pleurisy assay by oral administration at 20 mg/kg; type: functional; in short: as §8

| Structure (SMILES) | ED50 (Mus musculus [4]) [mg/kg] | ED50 (Rattus norvegicus [5]) [mg/kg] | ED50 (Mus musculus [6]) [mg/kg] | inhibition in vivo at 100 mg/kg (Mus musculus [9]) [%] | ED50 (Rattus norvegicus [10]) [mg/kg] | inhibition in vivo at 20 mg/kg (Rattus norvegicus [13]) [%] | inhibition in vivo at 20 mg/kg (Rattus norvegicus [19]) [%] | ED50 (Mus musculus [21]) [mg/kg] | Ratio (Mus musculus [22]) | ED50 (Rattus norvegicus [25]) [mg/kg] | also measured |
| --- | --- | --- | --- | --- | --- | --- | --- | --- | --- | --- | --- |
| NC(=O)/C=C1\CCc2c(F)cc(F)cc21 | 138 | 15 | 69 | 100 | 4 | 100 | – | – | – | – | ED50 (Rattus norvegicus [1]): 19 mg/kg; ED50 (Rattus norvegicus [2]): 64 mg/kg; IC50 [3]: 11 µM; ED50 [7]: 20 mg/kg; ED50 [8]: 21 mg/kg; ED50 (Rattus norvegicus [11]): 22 mg/kg; ED50 (Mus musculus [12]): No loss of righting reflex; ED50 (Rattus norvegicus [14]): 18 mg/kg; ED50 (Mus musculus [15]): 30 mg/kg; ED50 (Rattus norvegicus [16]): 200 mg/kg; inhibition in vivo at 100 mg/kg (Mus musculus [17]): 67%; IC50 [18]: 0.2 µM |
| NC(=O)/C=C1\CCc2ccccc21 | 164 | – | 108 | – | 9 | – | 88 | 31 | – | – | Ratio (Mus musculus [20]): 1.5 |
| C/C(=C\C(=O)NC1CC1)c1cccc(F)c1 | 71 | – | 122 | – | – | – | – | 46 | 0.6 | – | – |
| NC(=O)/C=C1/CCc2ccccc21 | – | – | – | – | – | – | – | 44 | – | – | – |
| O=C(/C=C/c1cccc(F)c1)NC1CC1 [CINFLUMIDE] | 189 | – | 156 | – | – | – | < 20 | 63 | 1.2 | – | inhibition in vivo at 20 mg/kg (Rattus norvegicus [23]): < 20%; inhibition in vivo at 20 mg/kg (Rattus norvegicus [24]): < 20% |
| NC(=O)/C=C1\CCc2ccc(F)cc21 | 90 | 20 | 56 | – | 16 | 60 | 14 | 22 | 1.6 | 21 | – |
| Cc1ccc2c(c1)/C(=C/C(N)=O)CC2 | – | – | – | 33 | – | – | – | – | – | – | inhibition in vivo at 20 mg/kg (Rattus norvegicus [26]): 14% |
| O=C(/C=C1\CCc2ccc(F)cc21)NCc1ccccc1 | – | 8 | – | – | – | 8 | – | – | – | 16 | inhibition in vivo at 100 mg/kg (Mus musculus [17]): 17% |
| O=C(/C=C1\CCc2ccc(F)cc21)NC1CCCC1 | – | 11 | – | – | – | 6 | – | – | – | 14 | inhibition in vivo at 100 mg/kg (Mus musculus [17]): 0% |
| CNC(=O)/C=C1\CCc2c(F)cc(F)cc21 | – | – | 45 | 100 | 13 | 65 | – | – | – | – | – |
| O=C(/C=C1\CCc2ccccc21)NC1CC1 | 235 | – | 150 | – | – | – | – | 71 | 1.6 | – | – |
| O=C(/C=C1\CCc2ccc(F)cc21)Nc1ccccc1 | – | – | – | – | – | – | – | – | – | 8 | inhibition in vivo at 100 mg/kg (Mus musculus [17]): 83% |
| COc1ccc2c3c1O[C@H]1[C@@H](O)C=C[C@H]4[C@@H](C2)N(C)CC[C@@]341 [CODEINE] | – | – | – | – | – | – | – | – | – | – | ED50 [7]: 27 mg/kg; ED50 [8]: 25 mg/kg; ED50 [27]: 33 mg/kg |
| Cc1cccc2c1CC/C2=C\C(N)=O | – | – | > 100 | – | – | – | 25 | – | – | – | inhibition in vivo at 20 mg/kg (Rattus norvegicus [23]): 15%; Inhibition (Mus musculus [21]): 100%; inhibition in vivo at 20 mg/kg (Rattus norvegicus [24]): 13% |
| CN(C)C(=O)/C=C1\CCc2ccc(F)cc21 | – | 12 | > 100 | 100 | 5 | – | 88 | – | – | 16 | – |
| O=C(/C=C1\CCc2c(F)cccc21)NC1CC1 | – | – | 126 | 100 | – | – | – | – | – | – | inhibition in vivo at 20 mg/kg (Rattus norvegicus [28]): 29%; inhibition in vivo at 20 mg/kg (Rattus norvegicus [29]): 18% |
| CNC(=O)/C=C1\CCc2cc(F)c(F)cc21 | – | 11 | 96 | 100 | 9 | – | 100 | – | – | 18 | – |
| NC(=O)/C=C1\CCc2ccc(Cl)cc21 | 221 | 33 | 98 | – | – | – | – | 40 | 2 | 27 | – |
| NC(=O)/C=C1\CCc2cc(F)cc(F)c21 | 81 | – | 44 | – | 10 | – | 93 | – | 1.8 | – | inhibition in vivo at 20 mg/kg (Rattus norvegicus [23]): 54%; inhibition in vivo at 20 mg/kg (Rattus norvegicus [24]): 55%; inhibition in vivo at 100 mg/kg (Mus musculus [17]): 100% |
| NC(=O)/C=C1\CCc2cc(F)c(F)cc21 | 82 | 17 | 64 | 100 | 19 | 62 | – | – | 1.3 | 13 | – |
